In brackets after ≈: the same amount, converted by molar mass. One block for each compound: values may come before it.
Tests used:
Assay type in all cases: functional
[1] = tested on: Candida parapsilosis; assay: Antifungal activity against Candida parapsilosis NBRC 10219 after 48 hrs by broth microdilution method; details: Lodderomyces parapsilosis, NBRC 10219, 48 h
Summary of the method: (§1)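 CLSI M27-A2 (yeasts) or M38-A (A. fumigatus) broth microdilution in RPMI 1640 buffered to pH 7.0 with 0.165 M MOPS. Final inocula were 0.65–2.5 × 10^3 CFU/ml for yeasts and 0.87–3.8 × 10^4 CFU/ml for filamentous fungi. Incubation was at 35°C for about 48 h (72 h for C. neoformans). MIC was the lowest concentration giving a prominent (~50%) turbidity drop versus growth control; amphotericin B required complete inhibition.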

[2] = tested on: Candida tropicalis; assay: Antifungal activity against Candida tropicalis clinical isolates after 48 hrs by broth microdilution method
Summary of the method: (§2)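 Clinical isolates from Japanese hospitals or culture collections were tested by broth microdilution in RPMI 1640-MOPS. Inoculum was 0.57 × 10^3–2.5 × 10^3 CFU/ml for yeasts and 0.4 × 10^4–3.3 × 10^4 CFU/ml for filamentous fungi. Incubation was at 35°C for about 48 h, or 72 h where footnoted. Results were summarised as MIC range, MIC50 and MIC90.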

[3] = tested on: Candida albicans; assay: Antifungal activity against Candida albicans ATCC MYA-573 after 47 hrs by broth microdilution method; details: ATCC MYA-573, 47 h
Summary of the method: (§3)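 Fluconazole-resistant or susceptible-dose-dependent ATCC C. albicans strains were tested by CLSI M27-A2 broth microdilution in RPMI 1640–0.165 M MOPS, pH 7.0, with a final inoculum of 1.1–1.5 × 10^3 CFU/ml at 35°C for about 47 h. MIC was the lowest concentration with a prominent (~50%) turbidity decrease relative to growth control; amphotericin B was read at complete inhibition.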

[4] = tested on: Trichophyton rubrum; assay: Antifungal activity against Trichophyton rubrum NBRC 5467 after 72 hrs by broth microdilution method; details: NBRC 5467, 72 h
Summary of the method: (§4)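 CLSI M27-A2 (yeasts) / M38-A (moulds) broth microdilution in RPMI 1640 buffered to pH 7.0 with 0.165 M MOPS. Malassezia furfur got the same medium supplemented with glucose, bile salts, glycerol, glycerol monostearate and Tween 20. Final inoculum 0.65 × 10^3–2.5 × 10^3 CFU/ml for yeasts and 0.87 × 10^4–3.8 × 10^4 CFU/ml for filamentous fungi. Incubation at 35°C except M. racemosus and F. solani, which were held at 30°C.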

[5] = tested on: Meyerozyma guilliermondii; assay: Antifungal activity against Candida guilliermondii IFO 10279 after 48 hrs by broth microdilution method; details: IFO 10279, 48 h; summary of the method: as §4
[6] = tested on: Candida albicans; assay: Antifungal activity against Candida albicans ATCC MYA-575 after 47 hrs by broth microdilution method; details: ATCC MYA-575, 47 h; summary of the method: as §3
[7] = tested on: Aspergillus fumigatus; assay: Antifungal activity against Aspergillus fumigatus IFM 46895 infected ICR mouse after 6 days; details: IFM 46895, 144 h
Summary of the method: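 Male ICR mice, 4 weeks old and SPF, were made neutropenic with intraperitoneal cyclophosphamide. The schedule was 200 mg/kg on day −3 (day −4 for Cryptococcus) plus 100 mg/kg on day +1. Infection was by tail-vein injection of 0.2 ml suspension: C. albicans 3.0 × 10^4, C. neoformans 9.1 × 10^4, A. fumigatus conidia 8.4 × 10^4 CFU/mouse. Drugs were given subcutaneously once daily for 7 days from 2 h post-infection; controls received saline. Groups had 8–10 mice.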

[8] = tested on: Nakaseomyces glabratus; assay: Antifungal activity against Candida glabrata ATCC 90030 after 48 hrs by broth microdilution method; details: ATCC 90030, 48 h; summary of the method: as §4
[9] = tested on: Aspergillus terreus; assay: Antifungal activity against Aspergillus terreus NBRC 33026 after 48 hrs by broth microdilution method; details: NBRC 33026, 48 h; summary of the method: as §4
[10] = tested on: Candida albicans; assay: Antifungal activity against Candida albicans ATCC MYA-2732 after 47 hrs by broth microdilution method; details: ATCC MYA-2732, 47 h
Summary of the method: (§5)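 Fluconazole-resistant or susceptible-dose-dependent C. albicans ATCC strains were tested by broth microdilution in RPMI 1640-MOPS. Inoculum was 1.1 × 10^3–1.5 × 10^3 CFU/ml, with incubation at 35°C for about 47 h. Yeast MIC was read as about 50% turbidity decrease relative to growth control, except amphotericin B, read at complete inhibition.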

[11] = tested on: Rhizopus arrhizus; assay: Antifungal activity against Rhizopus oryzae NBRC 31005 after 24 hrs by broth microdilution method; details: NBRC 31005, 24 h; summary of the method: as §4
[12] = tested on: Scedosporium boydii; assay: Antifungal activity against Pseudallescheria boydii NBRC 32229 after 72 hrs by broth microdilution method; details: NBRC 32229, 72 h; summary of the method: as §4
[13] = tested on: Fusarium solani; assay: Antifungal activity against Fusarium solani IFO 31093 after 48 hrs by broth microdilution method; details: IFO 31093, 48 h; summary of the method: as §4
[14] = tested on: Cryptococcus neoformans; assay: Antifungal activity against Cryptococcus neoformans clinical isolates after 72 hrs by broth microdilution method; summary of the method: as §2
[15] = tested on: Candida albicans; assay: Antifungal activity against Candida albicans ATCC 24433 after 48 hrs by broth microdilution method; details: ATCC 24433, 48 h; summary of the method: as §1
[16] = tested on: Candida albicans; assay: Antifungal activity against Candida albicans ATCC MYA-1003 after 47 hrs by broth microdilution method; details: ATCC MYA-1003, 47 h; summary of the method: as §3
[17] = tested on: Nakaseomyces glabratus; assay: Antifungal activity against Candida glabrata clinical isolates after 48 hrs by broth microdilution method; summary of the method: as §2
[18] = tested on: Pichia kudriavzevii; assay: Antifungal activity against Candida krusei clinical isolates after 48 hrs by broth microdilution method
Summary of the method: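 Japanese hospital Candida isolates were tested by CLSI M27-A2 broth microdilution in RPMI 1640–MOPS, pH 7.0, with inocula of 0.57–2.5 × 10^3 CFU/ml at 35°C for about 48 h. Inocula came from 24-h potato dextrose agar cultures. MIC was the lowest concentration with about 50% turbidity reduction versus growth control (complete inhibition for amphotericin B). Range, MIC50 and MIC90 were reported.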

[19] = tested on: Candida albicans; assay: Antifungal activity against Candida albicans ATCC 64124 after 47 hrs by broth microdilution method; details: ATCC 64124, 47 h; summary of the method: as §3
[20] = tested on: Aspergillus fumigatus; assay: Antifungal activity against Aspergillus fumigatus IFM 46895 after 48 hrs by broth microdilution method; details: IFM 46895, 48 h; summary of the method: as §4
[21] = tested on: Candida albicans; assay: Antifungal activity against Candida albicans ATCC 64550 after 47 hrs by broth microdilution method; details: ATCC 64550, 47 h; summary of the method: as §5
[22] = tested on: Cryptococcus neoformans; assay: Antifungal activity against Cryptococcus neoformans ATCC 90113 after 72 hrs by broth microdilution method; details: ATCC 90113, 72 h; summary of the method: as §4
[23] = tested on: Candida albicans; assay: Antifungal activity against Candida albicans ATCC MYA-574 after 47 hrs by broth microdilution method; details: ATCC MYA-574, 47 h; summary of the method: as §5

MIC [1]: 0.001 µg/mL (≈ 0.00229 µM)
MIC50 [2]: 0.0005 µg/mL (≈ 0.00114 µM)
MIC90 [2]: 0.0005 µg/mL (≈ 0.00114 µM)
MIC [3]: 0.001 µg/mL (≈ 0.00229 µM)
MIC [4]: 2 µg/mL (≈ 4.57 µM)
MIC [5]: 0.002 µg/mL (≈ 0.00457 µM)
MIC [6]: 0.001 µg/mL (≈ 0.00229 µM)
MIC [8]: 0.0039 µg/mL (≈ 0.00891 µM)
MIC [9]: 0.125 µg/mL (≈ 0.286 µM)
MIC [10]: 0.001 µg/mL (≈ 0.00229 µM)
MIC [11]: > 64 µg/mL
MIC [12]: 4 µg/mL (≈ 9.14 µM)
MIC [13]: 0.125 µg/mL (≈ 0.286 µM)
MIC50 [14]: 0.0156 µg/mL (≈ 0.0356 µM)
MIC90 [14]: 0.0313 µg/mL (≈ 0.0715 µM)
MIC [15]: 0.001 µg/mL (≈ 0.00229 µM)
MIC [16]: 0.001 µg/mL (≈ 0.00229 µM)
MIC [17]: 0.0039 µg/mL (≈ 0.00891 µM)
MIC50 [17]: 0.0039 µg/mL (≈ 0.00891 µM)
MIC90 [17]: 0.0078 µg/mL (≈ 0.0178 µM)
MIC50 [18]: 0.001 µg/mL (≈ 0.00229 µM)
MIC90 [18]: 0.002 µg/mL (≈ 0.00457 µM)
MIC [19]: 0.001 µg/mL (≈ 0.00229 µM)
MIC [20]: 0.0625 µg/mL (≈ 0.143 µM)
MIC [21]: 0.0005 µg/mL (≈ 0.00114 µM)
MIC [22]: 0.0078 µg/mL (≈ 0.0178 µM)
MIC [23]: 0.001 µg/mL (≈ 0.00229 µM)
Compound: N=C(N)c1ccc(OCCCC2CCN(CCCOc3ccc(C(=N)N)cc3)CC2)cc1
MFC [1]: > 64 µg/mL
MFC [4]: > 64 µg/mL
MFC [5]: 0.0078 µg/mL (≈ 0.0178 µM)
ED50 [7]: 0.391 mg/kg
MFC [8]: > 64 µg/mL
MFC [9]: 4 µg/mL (≈ 9.14 µM)
MFC [11]: > 64 µg/mL
MFC [12]: > 64 µg/mL
MFC [13]: > 64 µg/mL
MFC [15]: > 64 µg/mL
MFC [20]: > 64 µg/mL
MFC [22]: 0.0625 µg/mL (≈ 0.143 µM)

Compound: C[C@@H]1[C@H](O)[C@@H](C)/C=C/C=C/C=C/C=C/C=C/C=C/C=C/[C@H](O[C@@H]2O[C@H](C)[C@@H](O)[C@H](N)[C@@H]2O)C[C@@H]2O[C@](O)(C[C@@H](O)C[C@@H](O)[C@H](O)CC[C@@H](O)C[C@@H](O)CC(=O)O[C@H]1C)C[C@H](O)[C@H]2C(=O)O [AMPHOTERICIN B]
MFC [1]: 1 µg/mL (≈ 1.08 µM)
MIC [1]: 1 µg/mL (≈ 1.08 µM)
MIC [2]: 1 µg/mL (≈ 1.08 µM)
MIC50 [2]: 1 µg/mL (≈ 1.08 µM)
MIC90 [2]: 2 µg/mL (≈ 2.16 µM)
MIC [3]: 2 µg/mL (≈ 2.16 µM)
MFC [4]: 1 µg/mL (≈ 1.08 µM)
MIC [4]: 1 µg/mL (≈ 1.08 µM)
MFC [5]: 1 µg/mL (≈ 1.08 µM)
MIC [5]: 0.5 µg/mL (≈ 0.541 µM)
MIC [6]: 2 µg/mL (≈ 2.16 µM)
ED50 [7]: 0.289 mg/kg
MFC [8]: 1 µg/mL (≈ 1.08 µM)
MIC [8]: 1 µg/mL (≈ 1.08 µM)
MFC [9]: > 64 µg/mL
MIC [9]: 2 µg/mL (≈ 2.16 µM)
MIC [10]: 2 µg/mL (≈ 2.16 µM)
MFC [11]: 1 µg/mL (≈ 1.08 µM)
MIC [11]: 1 µg/mL (≈ 1.08 µM)
MFC [12]: > 64 µg/mL
MIC [12]: > 64 µg/mL
MFC [13]: 2 µg/mL (≈ 2.16 µM)
MIC [13]: 2 µg/mL (≈ 2.16 µM)
MIC [14]: 1 µg/mL (≈ 1.08 µM)
MIC50 [14]: 1 µg/mL (≈ 1.08 µM)
MIC90 [14]: 1 µg/mL (≈ 1.08 µM)
MFC [15]: 1 µg/mL (≈ 1.08 µM)
MIC [15]: 1 µg/mL (≈ 1.08 µM)
MIC [16]: 2 µg/mL (≈ 2.16 µM)
MIC [17]: 1 µg/mL (≈ 1.08 µM)
MIC50 [17]: 1 µg/mL (≈ 1.08 µM)
MIC90 [17]: 2 µg/mL (≈ 2.16 µM)
MIC [18]: 2 µg/mL (≈ 2.16 µM)
MIC50 [18]: 2 µg/mL (≈ 2.16 µM)
MIC90 [18]: 2 µg/mL (≈ 2.16 µM)
MIC [19]: 2 µg/mL (≈ 2.16 µM)
MFC [20]: 2 µg/mL (≈ 2.16 µM)
MIC [20]: 2 µg/mL (≈ 2.16 µM)
MIC [21]: 1 µg/mL (≈ 1.08 µM)
MFC [22]: 2 µg/mL (≈ 2.16 µM)
MIC [22]: 2 µg/mL (≈ 2.16 µM)
MIC [23]: 1 µg/mL (≈ 1.08 µM)

— ChEMBL document CHEMBL1255303, “In vitro and in vivo antifungal activities of T-2307, a novel arylamidine” (2008)
